# CXCR6 inh – blocks human CXCR6 beta-arrestin recruitment | O00574 | CHO-K1 PathHunter CXCR6 beta-arrestin, luminescence | inhibition, % at 20 µM | actives 0.36% (n = 360,000) | AID 602244; in the data active = inhibition above about 34%, passing the limit was not always enough;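 note: antagonist mode with CXCL16 agonist at 10 nM final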
# Target sequence (O00574 whole entry, looked up): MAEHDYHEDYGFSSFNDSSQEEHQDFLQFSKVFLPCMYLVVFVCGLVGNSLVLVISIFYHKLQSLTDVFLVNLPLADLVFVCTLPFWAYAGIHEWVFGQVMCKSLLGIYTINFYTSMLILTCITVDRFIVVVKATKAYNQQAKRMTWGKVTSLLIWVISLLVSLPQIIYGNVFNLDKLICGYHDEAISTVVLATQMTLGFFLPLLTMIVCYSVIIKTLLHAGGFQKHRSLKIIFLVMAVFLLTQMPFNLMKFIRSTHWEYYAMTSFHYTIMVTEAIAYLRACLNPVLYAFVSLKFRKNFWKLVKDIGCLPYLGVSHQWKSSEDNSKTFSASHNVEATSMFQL
# DAGLB inhibitor – blocks human DAGLB lipase activity. Q8NCG7. HEK293T DAGLB membrane lysate, EnzChek fluorogenic substrate. inhibition, % at 5.17 µM. actives 0.059% (n = 340,000). AID 504411; in the data active = inhibition above about 34%
# CCR6 antag – antagonists of human CCR6 receptor; inhibition, % at 20 µM; CHO-K1 CCR6 PathHunter beta-arrestin, luminescence, CCL20-stimulated; actives 0.49% (n = 340,000); AID 493098;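 active = compounds whose inhibition of the agonist-driven luminescence signal at 20 µM reaches about 50%, limit read from the data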;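 note: cells stimulated with CCL20 at 14 nM final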
# APJ antagonist – APJ receptor antagonism. inhibition, % at 20 µM. AID 2521. P35414. actives 0.32% (n = 330,000). CHO-K1 APJ beta-arrestin complementation, luminescence;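 active = inhibition above about 40% at 20 µM, limit read from the data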;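 note: cells challenged with 10 nM apelin-13 agonist together with compound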
# hiPSC survival – increases survival of single human iPS cells; actives 0.044% (n = 360,000); AID 602274; hiPSC single-cell survival, ATPlite luminescence; 100% = ROCK inhibitor wells, 0% = DMSO; survival enhancement, % at 20 µM; in the data active = survival enhancement above about 18%;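 note: cells exposed to compounds for 16 hours before the ATP read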
# APJ agonist – APJ receptor agonism | P35414 | CHO-K1 APJ PathHunter beta-arrestin, luminescence; 0% DMSO wells, 100% apelin | activation, % at 20 µM | actives 0.11% (n = 330,000) | AID 2520;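 active = activation more than six SD over the plate average, tested at 20 µM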
#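 Material: engineered CHO-K1 APJ arrestin reporter cells; amount: 1000 CHO-K1 reporter cells seeded per well; incubation: compound stimulation 90 min at 25 °C, detection 60 min; signal: luminescent beta-gal fragment complementation, chemiluminescent substrate; read-out basis: APJ agonist activity; controls: DMSO-only wells as negative, 10 nM Apelin-13 as positive control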
# Hits are given with their value; n = inactive; x = no result given. The list is not random: actives were taken first. Their share in the collection is about 0.86%.
SMILES,CXCR6 inh,DAGLB inhibitor,CCR6 antag,APJ antagonist,hiPSC survival,APJ agonist
O=C(Cn1sc2ccccc2c1=O)NC12CC3CC(CC(C3)C1)C2,40.6,n,n,n,n,n
CSC(=S)N/N=C(\C)c1ccccc1,n,n,57.1,46.8,n,n
Cc1cc(C)c(C)c(N=Nc2nc3ccccc3n2C)c1C,n,n,n,n,n,n
O=C(C(=O)N1CCN(c2ccccc2Cl)CC1)c1c[nH]c2ccccc12,n,n,n,n,n,n
CCN(CC)CC(O)CN1C(=O)NC(C)(C)C1=O (stereo not drawn),n,n,n,n,n,n
COc1cc(/C=C2\SC(=S)N(N3CCOCC3)C2=O)cc(OC)c1OC,n,n,n,n,n,n
C=CCn1c(Sc2ncc([N+](=O)[O-])s2)n[nH]c1=O,42.4,n,56.3,n,n,n
O=C(Nc1ccccc1C(F)(F)F)NC1CCCCCCC1,n,n,n,n,n,n
Cc1ccc([N+](=O)[O-])c(NC(=O)COC(=O)C2CC3CCCC(C2)C3=O)c1C (stereo not drawn),n,n,n,n,n,n
COc1ccc(-n2c(O)c(/C=N/Nc3nc(C)cc(C)n3)c3ccccc3c2=O)cc1OC,36.9,n,72.9,n,n,n
Cc1cc(C)n2nc(SCC(=O)N3CCCC(C)C3)nc2n1 (stereo not drawn),n,n,n,n,n,n
Cc1ccc(NCCC(=O)c2ccc(Br)cc2)cc1,n,n,n,n,n,n
C[C@H]1CN([C@@H](C)CO)C(=O)CCCn2cc(nn2)CO[C@@H]1CN(C)C(=O)Nc1ccc2c(c1)OCO2,n,n,x,x,n,x
CC(C)CCN(C(=O)C1CCCC1)c1c(N)n(Cc2ccccc2)c(=O)[nH]c1=O,n,n,n,n,n,n
CC(=O)/C=C1/C(=O)Nc2ccccc21,n,n,76.0,91.5,n,n
CCOC(=O)[C@]12CCCC=C1N(Cc1ccco1)C(=O)[C@H](CC(=O)NCCC(C)C)C2,n,x,x,x,n,x
O=c1nc2s/c(=C\c3ccc(-c4ccccc4[N+](=O)[O-])o3)c(=O)n2nc1-c1ccccc1,n,n,57.6,x,n,x
COc1ccc(C(=O)/C=C/c2cc(OC)c(O)c(OC)c2)c(F)c1,n,n,51.3,n,n,n
CNc1c(C(=O)O)ccc2c1C(=O)c1ccccc1C2=O,n,n,52.6,n,n,n
Cc1cc(C)c2c(=O)n(CC(=O)Nc3cccc(Cl)c3C)sc2n1,79.7,n,n,n,n,n
CCOc1cc(/C=N/Nc2cc(C)nc(-n3nc(C)cc3C)n2)ccc1O,110.1,n,116.4,106.2,n,n
CCCn1c(NC(=O)CN2C(=O)NC3(CCCC3)C2=O)nc2ccccc21,n,n,n,n,n,n
Nc1cccc2c1C(=O)N(C(=O)c1ccco1)C2=O,n,n,n,n,n,n
NS(=O)(=O)c1ccc(CCNC(=O)CCNC(=O)c2ccco2)cc1,n,n,n,n,n,n
CC1CCN(S(=O)(=O)c2ccc(NC(=S)NC(=O)c3ccc(Cl)cc3)cc2)CC1,n,n,54.9,n,n,n
SMILES,CXCR6 inh,DAGLB inhibitor,CCR6 antag,APJ antagonist,hiPSC survival,APJ agonist
COc1cc2sc3cc(NCC[C@@H]4CCCN4C)ccc3c(=O)c2cc1OC,n,n,n,n,n,n
O=C(c1cc(-c2cccc(O)c2)on1)N1CCCC1,n,n,n,n,n,n
Cc1ccsc1C(=O)OCC(=O)Nc1sccc1C(N)=O,n,n,n,n,20.3,n
N#Cc1nc(-c2ccc(OCc3ccc(Cl)cc3)cc2)oc1N1CCC(C(N)=O)CC1,n,n,n,n,n,n
CN(C)S(=O)(=O)c1cccc(NC(=O)CSc2cccc3cccnc23)c1,51.1,n,71.1,n,n,n
O=C(Nc1ccncc1)c1cc(S(=O)(=O)N2CCOCC2)ccc1Cl,n,n,n,n,25.6,n
COc1ccc(-c2csc(NC(=S)NC(=O)c3ccco3)n2)cc1Br,n,n,n,n,n,n
CC(C)C[C@H](N)c1nnc(S(=O)(=O)Cc2ccc(F)cc2)o1,42.4,n,n,n,n,n

# High-throughput results as filed in PubChem.
